Source: PubChem (Johns Hopkins Ion Channel Center)
KCNQ1 pot – human KCNQ1 channel potentiation or activation | 310,000 tested, 0.35% active | B-score at 10 µM | CHO-K1 KCNQ1, thallium flux FluxOR fluorescence; hits give high values | AID 2648;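 active means fluorescence ratio B-score, a plate-corrected score, at least three library SD, with initial intensity B-score within 5 SD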
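System: Stable KCNQ1 CHO-K1 line | Incubation: 90 min dye loading and 20 min compound exposure, both at room temperature | Measure: Ratio B score | Medium: Assay buffer for compound exposure, DMSO matched across wells | Compound dosing: Single-concentration screen | Probe or stimulus: K+/Tl+ depolarizing stimulus | Measured by: Kinetic FluxOR fluorescence, 10 s baseline plus 110 s post-stimulus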
hERG rescue – shields human hERG channel from block by proarrhythmic agents; CHO-hERG, FluxOR thallium flux, dofetilide IC70 present; activation (rescue from dofetilide block), less the hit threshold, % at 10 µM; 310,000 tested, 0.51% active; AID 1511;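 active means activation above the mean of controls blocked by dofetilide plus 5 SD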;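 further: thallium influx through hERG after potassium depolarization seen as dye fluorescence rise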
KCNQ1 block – blocks the human KCNQ1 potassium channel; CHO-K1 KCNQ1, FluxOR thallium flux fluorescence; hits give high values; P51787; B-score at 10 µM; 310,000 tested, 1.3% active;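 active means compounds whose thallium flux B-score, printed positive for inhibition, exceeds three library SD while starting fluorescence stays within three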;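 further: channel opened by potassium depolarization with thallium stimulus after 20 min compound exposure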
KCNK9 inh – blocks the human KCNK9 two-pore domain potassium channel. B-score at 10 µM. HEK293 KCNK9, FluxOR thallium flux fluorescence; hits give low values. AID 488922. 310,000 tested, 1.2% active;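 active means ratio B-score over 3 SD below the library mean, with starting fluorescence within 5 SD of its mean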;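 further: negative B-score means less thallium flux so channel inhibition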
KCNK3 inh – human KCNK3 channel inhibition, primary screen | CHO-KCNK3 thallium flux, FluxOR fluorescence; hits give low values | AID 602410 | B-score at 10 µM | O14649 | 340,000 tested, 0.84% active;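 active means B-score under library mean minus 4 SD, starting fluorescence ratio at most library mean plus 5 SD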;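 further: more negative B-score means stronger inhibition of thallium flux through KCNK3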
A number is an active result; i = inactive; nt = no result shown. A selection: hits, their analogues and other compounds. The true share with any hit is near 3.1%.

SMILES	KCNQ1 pot	hERG rescue	KCNQ1 block	KCNK9 inh	KCNK3 inh
Cc1cccc(-n2c(C)nc3cc(C(=O)N4CCOCC4)ccc32)c1	i	i	i	i	i
CCOc1cc(CNCCCN2CCOCC2)ccc1OCC(=O)NC(C)(C)C	9	i	i	i	i
O=C(Nc1nc(-c2cccc([N+](=O)[O-])c2)cs1)C(c1ccccc1)c1ccccc1	i	i	11	i	i
O=[N+]([O-])c1c(Nc2ccccc2O)ccc2nonc12	i	i	i	i	i
Nc1c(-c2ccccc2)cnn1-c1cccc(Cl)c1	i	i	i	-7	i
CCOc1ccc(-c2csc(/C(C#N)=C\c3ccc(O)c([N+](=O)[O-])c3)n2)cc1	i	i	6	i	i
COC(=O)c1ccc(N2CCOCC2)c(NC(=O)Nc2cccc(OC)c2)c1	i	i	i	i	i
COc1ccc(NC(=O)c2ccc(COCC(F)(F)C(F)F)cc2)cc1	i	13	i	i	i
CCOc1ccc(CCNC(=O)c2cc(-c3ccccc3)c(N3CCOCC3)s2)cc1OCC	i	i	6	i	i
O=C(Oc1c(-c2ccccc2)c(=O)n2c3c(cccc13)CC2)c1cccc([N+](=O)[O-])c1	i	i	6	i	i
COc1ccc(CN2CCN(Cc3ccc(C(F)(F)F)cc3)CC2)c(OC)c1	i	i	i	i	i
O=C(Nc1ccc(Cl)cc1)C(Cl)C(=O)c1ccccc1 (stereo unspecified)	10	i	i	i	i
CC(C)C(NC(=O)CCNC(=O)c1ccc(C(C)(C)C)cc1)c1nc2ccccc2[nH]1 (stereo unspecified)	nt	nt	nt	nt	i
CCN(C(=O)CCN1C(=O)S/C(=C\c2ccccc2)C1=O)C1CCS(=O)(=O)C1 (stereo unspecified)	i	i	i	i	i
COc1ccccc1N(CC(=O)NC1CCCC1)C(=O)CNC(=O)c1cccs1	i	i	i	i	i
CC(C)C(=O)Nc1ccc(NC(=O)CCc2ccccc2)cn1	i	9.1	i	i	i
COCCN(C(=O)COC(=O)CCC(=O)c1cccs1)c1c(N)n(Cc2ccccc2)c(=O)[nH]c1=O	i	i	i	i	i
Cc1cc(C)cc(NS(=O)(=O)c2ccc(-c3cnc(C4CC4)o3)cc2)c1	7	i	i	i	i
O=C(/C=C/c1ccc(OCCCF)cc1)NCc1cccc(Cl)c1	i	i	i	i	i
Cc1c(C(=O)OCC(=O)N(C)Cc2ccc(Cl)cc2)oc2ccccc12	nt	nt	nt	nt	i
Cc1ccc(O)c(C(=O)CC(=O)c2ccc(Cl)cc2)c1	i	5.7	i	i	i
Clc1ccc(OCc2cc(-c3ccccc3)no2)c(Cl)c1	i	i	i	-7.4	i
Cc1nc(SCc2cccc(F)c2)c2oc3ccccc3c2n1	i	5.0	i	i	i
CCCn1c(N)c(N(CCOC)C(=O)CSc2ccccc2)c(=O)[nH]c1=O	nt	nt	nt	nt	i
CN1CCS/C1=C\C=C1/SC(=S)N(CC(=O)O)C1=O	i	i	11	i	i
SMILES	KCNQ1 pot	hERG rescue	KCNQ1 block	KCNK9 inh	KCNK3 inh
CSc1ccc(CN(C)CC(=O)N(C)CC(=O)Nc2ccccc2Br)cc1	nt	nt	nt	nt	i
Cn1cccc1/C=N/n1c(-c2ccc(Cl)cc2Cl)n[nH]c1=S	8	i	i	i	i
Cc1ccccc1C(=O)NNC(=O)c1cc(S(=O)(=O)N2CCOCC2)ccc1C	nt	nt	nt	nt	i
COc1ccc(C#Cc2ccc3c(c2)c(=O)c2ccccc2n3C)cc1	i	i	i	-7.4	i
CCC(=O)OCCNc1cc(Sc2nc3ccccc3s2)c2nonc2c1[N+](=O)[O-]	i	i	6	i	i
C(=C\c1nnc2c3ccccc3ncn12)/c1ccccc1	i	i	i	i	i
O=C(CCNc1cccc(F)c1)c1cccc([N+](=O)[O-])c1	i	i	8	i	i
COc1ccc(CN(C(=O)c2ccco2)c2ccccc2)cc1	i	i	i	i	i
CCCCN(C(=O)c1cccc(S(=O)(=O)N2CCN(C)CC2)c1)c1c(N)n(CCC)c(=O)[nH]c1=O	i	i	i	i	i
CCOC(=O)N1CCN(C(=O)/C=C/c2ccc(OC)cc2)CC1	i	10	i	i	i
